# High-throughput results deposited in PubChem BioAssay by several laboratories.
# ABCG2 inh – blocks JC-1 efflux by human ABCG2 transporter; Q9UNQ0; IgMXP3 cells, flow cytometry; inhibition, % at 6.6 µM; 190,000 compounds, 0.1% hits;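 active = inhibition above 80%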;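 note: 0% = DMSO and 100% = nicardipine control wells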
#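 Test system: IgMXP3 (ABCG2) plus far-red-tagged CCRF-Adr (ABCB1) cells / Amount: 3 million cells/mL in well / Reagent: JC-1 transporter substrate / Timing: 10 min compound exposure, 25 °C / Signal: flow cytometry, 530 nm JC-1 signal / Read-out: percent efflux inhibition, scaled nicardipine 100% to DMSO 0% / Benchmarks: nicardipine as high control, DMSO as low control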
# bCat nuc transl – alters nuclear translocation of beta-catenin in HeLa cells; 190,000 compounds, 0.3% hits; nuclear translocation activity, % at 5 µM; AID 1665; immunofluorescence imaging;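 active = nuclear translocation activity above 50% at 5 µM, with a well cell count of 50 or more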;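 note: per-cell ratio of nuclear to cytoplasmic median beta-catenin stain intensity; plate controls were DMSO negative control for no effect and GSK-3 inhibitor IX positive control for full effect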
#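 Signal – beta-catenin immunofluorescence imaging with DAPI · Test system – human HeLa cell line · Dosing – 5 µM primary single dose, 0.1% DMSO, 0.02–20 µM confirmation series · Measure – % activation, nuclear-to-cytoplasmic median beta-catenin signal ratio per cell · Incubation – 24 h compound exposure at 37°C, 5% CO2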
# PKD1 kinase inh – inhibitors of human PKD1 kinase; inhibition, % (no concentration beside the values); 200,000 compounds, 0.056% hits; PKD1 kinase fluorescence polarization assay; Q15139; in the data active = inhibition above about 50%
# Target sequence (Q15139 whole entry, looked up): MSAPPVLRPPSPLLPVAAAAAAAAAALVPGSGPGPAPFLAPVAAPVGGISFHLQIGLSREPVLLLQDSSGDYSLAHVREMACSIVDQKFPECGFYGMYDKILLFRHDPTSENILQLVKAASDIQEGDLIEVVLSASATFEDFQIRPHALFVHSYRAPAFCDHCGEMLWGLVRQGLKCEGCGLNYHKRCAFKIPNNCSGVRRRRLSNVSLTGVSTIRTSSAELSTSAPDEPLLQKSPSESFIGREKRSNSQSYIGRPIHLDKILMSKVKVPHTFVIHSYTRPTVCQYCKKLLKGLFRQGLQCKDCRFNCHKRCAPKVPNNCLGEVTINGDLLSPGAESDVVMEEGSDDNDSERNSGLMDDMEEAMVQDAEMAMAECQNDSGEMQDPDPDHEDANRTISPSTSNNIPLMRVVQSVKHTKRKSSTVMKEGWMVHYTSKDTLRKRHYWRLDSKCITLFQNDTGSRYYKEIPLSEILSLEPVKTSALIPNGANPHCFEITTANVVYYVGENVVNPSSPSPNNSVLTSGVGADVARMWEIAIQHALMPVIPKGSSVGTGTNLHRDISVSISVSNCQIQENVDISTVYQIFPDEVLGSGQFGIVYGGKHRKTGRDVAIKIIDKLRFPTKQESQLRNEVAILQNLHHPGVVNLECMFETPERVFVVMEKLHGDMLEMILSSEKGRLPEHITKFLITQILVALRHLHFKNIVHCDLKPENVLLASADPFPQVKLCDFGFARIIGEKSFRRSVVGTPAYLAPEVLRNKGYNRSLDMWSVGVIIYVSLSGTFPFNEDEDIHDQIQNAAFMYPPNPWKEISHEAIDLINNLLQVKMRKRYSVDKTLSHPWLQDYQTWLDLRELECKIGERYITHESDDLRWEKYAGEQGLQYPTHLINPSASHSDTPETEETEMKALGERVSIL
# ABCB1 block – human ABCB1 inhibition, ABCG2 as counter-screen. CCRF-Adr cells, JC-1 efflux, flow cytometry. inhibition, % at 6.6 µM. 190,000 compounds, 0.067% hits. AID 1326; in the data active = inhibition above about 40%;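 note: 0% = vehicle and 100% = reference inhibitor; higher value means more JC-1 retained so stronger ABCB1 efflux block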
# MT stabilizer – microtubule stabilization, imaging screen; 200,000 compounds, 0.83% hits; HeLa tubulin immunostaining HCS, 24 h; share of cells brighter than vehicle mean+2SD; % tubulin-high responders, % at 10 µM;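 active = plate Z-score above 3 for both tubulin-high and condensed-nucleus cell shares, with cell loss under 80%, at 10 µM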;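 note: anti alpha tubulin signal scored within the nucleus-defined area of each cell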
# Active calls of the source: *; x = no result given. Hits are enriched below; roughly 1% of the tested compounds scored in any of these assays.
SMILES,ABCG2 inh,bCat nuc transl,PKD1 kinase inh,ABCB1 block,MT stabilizer
CCCCCCCCn1ccc(=N)cc1,x,1.7,x,x,x
O=c1cc(-c2ccccc2F)oc2ccccc12,12.4,1.4,1.9,-0.1,2.3
CCO[C@H]1OC(C(=O)NCc2nc3ccccc3[nH]2)=C[C@@H](C2CC2)[C@@H]1CCCO,3.4,121.7*,-0.8,0.6,22.5*
Cc1cccc(N2CCN(Cc3nc(-c4cccc(Oc5ccccc5)c4)oc3C)CC2)n1,1.7,0.2,0.0,1.4,1.5
O=C(N/N=C/C(Br)=C/c1ccccc1)c1cccs1,-0.1,-0.8,-7.5,0.0,2.5
O=C(CCNS(=O)(=O)c1cccc2nonc12)NCc1cccs1,-0.2,0.9,-6.6,0.1,3.9
CC1=C(C(=O)OCc2ccc3c(c2)OCO3)C(c2ccc(F)cc2)NC(=O)N1 (configuration not stated),27.8,13.5,-8.7,1.4,14.8*
COc1cc(OC)c(NC(=O)c2ccc3c(SCC(=O)O)c4c(nc3c2)CCCC4)cc1Cl,-2.6,-5.0,-6.9,-1.0,2.1
COc1ccccc1N1CCN(C(=O)c2oc3cc(C)cc(C)c3c2C)CC1,14.0,1.0,-5.1,-0.3,24.8*
Cc1ccc(NC2=NC3(CCCCC3)N=C(N)N2)c(C)c1,2.5,x,-8.1,0.2,3.9
CCN1CCN(c2nc(-c3ccccn3)nc3ccccc23)CC1,1.2,-0.7,-5.8,0.6,3.1
CCOc1ccc(NC(=O)c2cc3c(C)nc4ccccc4c3o2)cc1,-2.9,126.0*,0.2,-0.8,17.0*
COc1ccc(OC)c(C2C3=C(COC3=O)Nc3cc4c(cc32)OCO4)c1 (configuration not stated),6.1,111.2*,-7.6,2.3,10.2
O=C(CN1CCN(Cc2ccccc2)CC1)N1CCCc2c1c(=O)oc1ccc(O)cc21,3.0,0.3,18.5,0.8,34.6*
CCN(CC)c1ccc(-c2nn3c(-c4n[nH]c5c4CCC5)nnc3s2)cc1,5.6,64.9*,9.9,1.5,22.5*
O=C(Nc1cc(=O)[nH]c(=O)[nH]1)c1cccc(Br)c1,0.6,2.2,-7.0,0.3,25.1*
CN(NC(=O)c1ccc(Cl)cc1)c1ncc(C(F)(F)F)cc1Cl,x,-1.9,x,x,x
O=C(N/N=C/C(Br)=C/c1ccccc1)c1n[nH]c2c1CCC2,x,160.7*,-4.2,x,19.6
COc1ccc(CC(=O)n2nc(-c3ccc(Cl)cc3)nc2NCc2ccco2)cc1,3.3,-3.9,5.0,1.0,27.9*
CSc1cc(-c2ccccc2)n(Cc2ccccc2Cl)c(=O)c1C#N,-0.1,x,-6.5,-0.4,43.4*
Cc1[nH][nH]c(=O)c1C(c1c(C)[nH][nH]c1=O)c1cn(Cc2ccc(F)cc2)c2ccccc12,4.9,22.7,-11.3,1.1,20.3*
O=C(COc1ccc([N+](=O)[O-])cc1)Nc1ccc2c(c1)OCO2,3.5,0.1,1.0,0.7,12.0*
COc1ccc(OC)c(S(=O)(=O)N2c3ccccc3CC2C)c1 (configuration not stated),0.5,-0.7,-9.0,0.1,3.4
Cc1c2cc(O)c(=O)cc-2oc2cc(O)c(O)cc12,7.5,-3.1,-9.7,47.0*,3.1
COc1cc(C(=O)OCn2nnc3ccccc3c2=O)cc(OC)c1OC,1.1,82.8*,-5.4,1.4,5.6
SMILES,ABCG2 inh,bCat nuc transl,PKD1 kinase inh,ABCB1 block,MT stabilizer
Cc1ccc2nc(-c3ccc(NC(=S)NC4CC(C)(C)NC(C)(C)C4)cc3)sc2c1,0.4,71.7*,-5.2,0.2,33.8
Cn1cnc([N+](=O)[O-])c1SCCO,x,1.8,x,x,x
O=C(CN1C(=O)NC2NC(=O)NC21)N/N=C/c1ccccc1F (configuration not stated),1.5,5.0,2.1,0.2,2.0
CCCCCc1ccc(OCCCC[n+]2cccc(C)c2)c(CCCCC)c1,2.7,4.2,1.6,1.0,56.1*
CCOC(=O)C(C)Oc1cccc2c(=O)n(CC(=O)N3CCCc4ccccc43)ccc12 (configuration not stated),3.1,4.7,-4.2,2.3,5.1
CCOC(=O)C1=C(C)N=C2SCCC(=O)N2C1c1ccc(OC)cc1 (configuration not stated),1.6,1.9,2.0,0.8,2.1
C/C(=N\NC(=O)CSc1nc(C)cc(C)n1)c1ccc2c(c1)OCCO2,0.8,0.0,-0.9,0.2,3.0
CSC1=NSC2=NC(=O)/C(=C\c3coc4ccccc4c3=O)C(=N)N12,62.8,-0.8,-3.0,10.8,6.6
Cc1cccc(N/C(N)=N/c2nc(C(F)(F)F)cc(=O)[nH]2)c1C,1.1,x,-2.3,0.1,2.5
O=C(O)/C=C/C(=O)c1ccc2c(c1)NC(=O)CO2,3.8,-1.7,6.4,-0.1,3.0
NC(=O)CCS(=O)(=O)c1ccc(Cl)cc1,-1.2,-0.4,-11.7,0.2,1.5
